Results as given in ChEMBL document CHEMBL4316593 (Eur J Med Chem, 2019).
The source made the active and inactive calls. The rule behind the calls is not given here.

What was measured:
[1] = Inhibition of RTK/PI3K/AKT/mTOR signaling in human U87 cells assessed as up regulation of INHBE gene expression at cytotoxic IC50 measured after 48 hrs relative to control; assay type: cell-based; conditions: U-87MG ATCC
Summary of the method: (§1)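 Cells were exposed for 48hrs at 37°C in humidified 5% CO₂ to the compound at its previously determined IC₅₀, with Cisplatin at its IC₅₀ and an untreated negative control alongside. Each condition was run in triplicate. RNA was isolated from all samples by the same protocol. Genes were called differentially expressed by DESeq2 at q-value < 0.05 and fold change > 1.5.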

U-87 MG [2] = experiment: Induction of DNA damage in human U87 cells assessed as change in BRIP1 gene expression at cytotoxic IC50 measured after 48 hrs […] relative to control; assay type: functional, U-87MG ATCC
Summary of the method: (§2)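 U87 expression profiling. Cells incubated 48hrs at 37°C, 5% CO₂ with the IC₅₀ concentration, alongside a cisplatin and an untreated control, in triplicate. RNA was isolated by one common protocol and profiled. DEGs were called with DESeq2 (q < 0.05, fold change > 1.5) and expressed as fold change versus untreated.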

[3] = Inhibition of RTK/PI3K/AKT/mTOR signaling in human U87 cells assessed as up regulation of TOX2 gene expression at cytotoxic IC50 measured after 48 hrs relative to control; assay type: cell-based; conditions: U-87MG ATCC
[4] = Inhibition of RTK/PI3K/AKT/mTOR signaling in human U87 cells assessed as up regulation of mesencephalic astrocyte derived neurotrophic factor gene expression at cytotoxic IC50 measured after 48 hrs relative to control; assay type: cell-based
U-87 MG [5] = experiment: Cell cycle arrest in human U87 cells assessed as change in CDK6 gene expression at cytotoxic IC50 measured after 48 hrs […] relative to control; assay type: functional, U-87MG ATCC; summary of the method: as §2
[6] = Inhibition of RTK/PI3K/AKT/mTOR signaling in human U87 cells assessed as down regulation of COX17 gene expression at cytotoxic IC50 measured after 48 hrs relative to control; assay type: cell-based; conditions: U-87MG ATCC
Summary of the method: (§3)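 U87 cells grown in MEM with 10% FBS at 37°C, 5% CO2. Cells exposed to IC50 of test compound for 48 hrs, alongside untreated and cisplatin controls, each condition in triplicate. RNA isolated and profiled; differential expression called with DESeq2 (q-value < 0.05, fold change > 1.5), fold change versus untreated.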

[7] = Inhibition of RTK/PI3K/AKT/mTOR signaling in human U87 cells assessed as up regulation of TTYH3 gene expression at cytotoxic IC50 measured after 48 hrs relative to control; assay type: cell-based; conditions: U-87MG ATCC
U-87 MG [8] = experiment: Induction of DNA damage in human U87 cells assessed as change in PLK2 gene expression at cytotoxic IC50 measured after 48 hrs […] relative to control; assay type: functional, U-87MG ATCC; summary of the method: as §2
[9] = Inhibition of RTK/PI3K/AKT/mTOR signaling in human U87 cells assessed as up regulation of basic transcription factor 3 like 4 gene expression at cytotoxic IC50 measured after 48 hrs relative to control; assay type: cell-based; conditions: U-87MG ATCC
U-87 MG [10] = experiment: Cell cycle arrest in human U87 cells assessed as change in E2F2 gene expression at cytotoxic IC50 measured after 48 hrs […] relative to control; assay type: functional, U-87MG ATCC; summary of the method: as §2
U-87 MG [11] = experiment: Induction of apoptosis in human U87 cells assessed as change in CAPN1 gene expression at cytotoxic IC50 measured after 48 hrs […] relative to control; assay type: functional, U-87MG ATCC; summary of the method: as §3
U-87 MG [12] = experiment: Cell cycle arrest in human U87 cells assessed as change in CDK7 gene expression at cytotoxic IC50 measured after 48 hrs […] relative to control; assay type: functional, U-87MG ATCC; summary of the method: as §2
[13] = Inhibition of RTK/PI3K/AKT/mTOR signaling in human U87 cells assessed as up regulation of ubiquitin-fold modifier conjugating enzyme 1 gene expression at cytotoxic IC50 measured after 48 hrs relative to control; assay type: cell-based; conditions: U-87MG ATCC
U-87 MG [14] = experiment: Cytotoxicity against human U87 cells assessed as reduction in cell proliferation up to 200 uM by trypan blue dye-based cell counting analysis; assay type: functional; conditions: U-87MG ATCC, TDE = time-dependent effect
Summary of the method: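 U87 cells grown 24hrs, then treated for 5hrs with 0-200 μM. Viability by trypan blue exclusion; mean ± S.E.M, n = 4 per group, one-way ANOVA.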

U-87 MG [15] = experiment: Cell cycle arrest in human U87 cells assessed as change in ESPL1 gene expression at cytotoxic IC50 measured after 48 hrs […] relative to control; assay type: functional, U-87MG ATCC; summary of the method: as §2
U-87 MG [16] = experiment: Cell cycle arrest in human U87 cells assessed as accumulation at G1 phase at cytotoxic IC50 measured after 48 hrs by propidium iodide staining based fluorescence cell imaging analysis (reference value: 39.7%); assay type: functional, U-87MG ATCC
Summary of the method: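 Cell cycle by PI staining. Cells seeded at 1×10^6 and grown overnight at 37°C, 5% CO₂, then exposed for 48hrs at their IC₅₀ concentration, with DMSO and cisplatin controls. Cells were trypsinized, washed in cold PBS and fixed in 70% ethanol at 4°C for 30 min. They were stained with PI in Triton X-100/RNase for 15 min at 37°C and imaged by fluorescence microscopy. Reported as mean ± S.E.M of triplicates.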

U-87 MG [17] = experiment: Induction of apoptosis in human U87 cells assessed as change in MAPK8 gene expression at cytotoxic IC50 measured after 48 hrs […] relative to control; assay type: functional, U-87MG ATCC; summary of the method: as §3
U-87 MG [18] = experiment: Induction of apoptosis in human U87 cells assessed as change in BAX gene expression at cytotoxic IC50 measured after 48 hrs […] relative to control; assay type: functional, U-87MG ATCC; summary of the method: as §3
[19] = Inhibition of RTK/PI3K/AKT/mTOR signaling in human U87 cells assessed as up regulation of MORC family CW-type zinc finger 2 gene expression at cytotoxic IC50 measured after 48 hrs relative to control; assay type: cell-based; conditions: U-87MG ATCC; summary of the method: as §1
[20] = Inhibition of RTK/PI3K/AKT/mTOR signaling in human U87 cells assessed as up regulation of SLC45A3 gene expression at cytotoxic IC50 measured after 48 hrs relative to control; assay type: cell-based; conditions: U-87MG ATCC
[21] = Inhibition of RTK/PI3K/AKT/mTOR signaling in human U87 cells assessed as down regulation of FLII gene expression at cytotoxic IC50 measured after 48 hrs relative to control; assay type: cell-based; conditions: U-87MG ATCC; summary of the method: as §3
[22] = Inhibition of RTK/PI3K/AKT/mTOR signaling in human U87 cells assessed as up regulation of RHOA gene expression at cytotoxic IC50 measured after 48 hrs relative to control; assay type: cell-based; conditions: U-87MG ATCC; summary of the method: as §1
U-87 MG [23] = experiment: Cytotoxicity against human U87 cells assessed as reduction in cell proliferation at 100 uM measured after 48 hrs by trypan blue dye-based cell counting analysis; assay type: functional; conditions: U-87MG ATCC
Summary of the method: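 Trypan blue viability assay. U87 (MEM, 10% FBS) or LN229 (DMEM, 5% FBS) cells were treated for 48hrs. Screening used 100 μM; the dose-response used 100, 75, 50, 25 and 10 μM. Cells were pelleted at 1200 rpm and live/dead cells counted by automated counter. Mortality % was taken relative to the DMSO control, and IC₅₀ derived from the dose-response curve. Cisplatin served as positive control.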

[24] = Inhibition of RTK/PI3K/AKT/mTOR signaling in human U87 cells assessed as up regulation of fibroblast growth factor 19 gene expression at cytotoxic IC50 measured after 48 hrs relative to control; assay type: cell-based

Question: Which results are given for `CC(=O)C(=NNc1ccccc1C#N)C(C)=O`?
Answer: log2FC [1]: 2.96; fold change (FC) (U-87 MG [2]): 2.317; log2FC [3]: 1.66; log2FC [4]: 0.684; fold change (FC) (U-87 MG [5]): -1.311; log2FC [6]: -1.13; log2FC [7]: 0.524; fold change (FC) (U-87 MG [8]): 1.28; log2FC [9]: 0.896; fold change (FC) (U-87 MG [10]): 2.384; log2FC (U-87 MG [11]): 0.8843; fold change (FC) (U-87 MG [12]): -1.609; log2FC [13]: 0.669; Activity (U-87 MG [14]): Tde; fold change (FC) (U-87 MG [15]): 2.307; Activity (U-87 MG [16]): 47.7%; log2FC (U-87 MG [17]): -1.076; log2FC (U-87 MG [18]): 2.512; log2FC [19]: 0.946; log2FC [20]: 1.61; log2FC [21]: -0.583; log2FC [22]: 0.32; Activity (U-87 MG [23]): Active; log2FC [24]: 0.722
